Data set [1] in a line: Half life in mouse at 1 mg/kg, iv or 2 mg/kg, po. The data set is classed as ADME, organism-based. The following applies: in vivo. The method in brief:
(§1)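 Mouse PK. Intravenous dose 1 mg/kg and oral dose 2 mg/kg, both given in DMSO/PEG400/water (5:40:55 v:v:v).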

A short description of data set [2]: Clearance in mouse at 1 mg/kg, iv or 2 mg/kg, po. The data set is classed as ADME, organism-based. The following applies: in vivo. The method, boiled down:
as §1

Another data set addresses T1, Cytochrome P450 2C8 (Homo sapiens, UniProt P10632).
T1 sequence (P10632 whole entry): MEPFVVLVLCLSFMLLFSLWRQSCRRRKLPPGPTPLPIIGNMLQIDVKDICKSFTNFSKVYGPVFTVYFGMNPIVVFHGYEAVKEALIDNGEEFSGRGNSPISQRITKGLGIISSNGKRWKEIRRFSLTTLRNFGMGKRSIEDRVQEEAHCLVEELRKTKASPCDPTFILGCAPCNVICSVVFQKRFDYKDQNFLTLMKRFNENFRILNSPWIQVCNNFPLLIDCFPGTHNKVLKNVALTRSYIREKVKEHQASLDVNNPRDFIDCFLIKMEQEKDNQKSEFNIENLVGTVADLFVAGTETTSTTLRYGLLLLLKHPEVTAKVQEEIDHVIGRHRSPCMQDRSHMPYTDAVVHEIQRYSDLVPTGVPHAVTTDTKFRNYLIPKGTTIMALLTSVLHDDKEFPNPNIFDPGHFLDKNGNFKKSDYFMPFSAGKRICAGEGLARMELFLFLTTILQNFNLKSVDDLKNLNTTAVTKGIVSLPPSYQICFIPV
Kind of data set: Inhibition of CYP2C8 in human liver microsomes. It counts as ADME, Microsome. The method, boiled down:
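Human liver microsome CYP2C8 inhibition with taxol as substrate and montelukast as positive control; IC50 reported.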

Data set [3] can be described thus: Cmax in mouse at 1 mg/kg, iv or 2 mg/kg, po. The data set is classed as ADME, organism-based. The conditions noted are these: in vivo. The method, boiled down: as §1
The nature of data set [4]: Volume of distribution at steady state in mouse at 1 mg/kg, iv or 2 mg/kg, po. The data set is classed as ADME, organism-based. The conditions noted are these: in vivo, read-out: Vdss. The method in brief:
as §1

The nature of data set [5]: Oral bioavailability in mouse at 2 mg/kg, po. The data set is classed as ADME, organism-based. The following applies: in vivo. The method in brief:
as §1

The target of another data set is Cytochrome P450 2C9 (Homo sapiens, UniProt P11712). Kind of data set: Inhibition of CYP2C9 in human liver microsomes. It counts as ADME, Microsome.
The next data set has as its system Adipocyte. The data set is described as follows: Inhibition of lipolysis in human adipocytes. It counts as functional, cell-based. The method in brief:
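Inhibition of lipolysis in human adipocytes, read as reduction of free fatty acid release.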

Data set [6] in a line: Therapeutic index, ratio of vasodilating effect to IC50 for FFA reduction in mouse. It counts as organism-based. The conditions noted are these: in vivo. The method, boiled down: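 Mouse ear vasodilation (flushing) measured as the change in blood perfusion by laser Doppler flowmetry after i.p. dosing in 5% DMSO/40% PEG400/55% water, with plasma drug level taken post-dose. Plasma FFA reduction was measured after p.o. dosing, with compound and FFA plasma levels at 15 min. TI = minimum plasma level inducing flushing ÷ in vivo IC50 for FFA reduction.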

In data set [7] the target is T2, Hydroxycarboxylic acid receptor 2 (Mus musculus, UniProt Q9EP66). The data set is described as follows: Agonist activity at mouse GPR109A by [35S]GTP-gamma-S binding assay. The data set is classed as functional. In general terms: GTPγS resists hydrolysis and so accumulates on activated G proteins.
In data set [8] the test system is Mus musculus. Kind of data set: Vasodilation effect in mouse ear at 100 mg/kg, ip. It counts as functional, organism-based. More on the design: dose 100 mg/kg. The method, boiled down: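 Flushing model in mice. Compound given i.p. in 5% DMSO/40% PEG400/55% water. Vasodilation read as the change in ear blood perfusion by laser Doppler flowmetry.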
Data set [9] in a line: Plasma concentration in mouse at 100 mg/kg, ip after 15 mins. More on the design: dose 100 mg/kg, route intraperitoneal. The data set is classed as ADME, organism-based. The method in brief:
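After an i.p. dose in the mouse ear vasodilation study, plasma compound level measured at 15 min post-dose.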

For data set [10], the system named is Mus musculus. Kind of data set: Reduction of plasma free fatty acid levels in po dosed mouse after 15 mins. It counts as functional, organism-based. The conditions noted are these: for ED50: po. The method, boiled down:
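Mice dosed orally. Plasma free fatty acids and plasma compound level both measured at 15 min post-dosing.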

The target in data set [11] is T2, Hydroxycarboxylic acid receptor 2. Kind of data set: Displacement of [3H]niacin from mouse GPR109A. On the technique in general: In a radioligand displacement assay an active substance lowers the binding of a labelled ligand.
Data set [12] has as its system Mus musculus. Kind of data set: Drug level in mouse at 10 mg/kg, po. The conditions noted are these: read-out: Activity, in vivo.
A short description of data set [13]: Plasma concentration in mouse at 3 mg/kg, ip after 5 mins.

Molecules are shown by their SMILES. Activity calls are given as the source filed them.

By half-life is commonly meant the time needed for the level to fall by half in the phase considered. A low value points to fast loss. As usually defined, the IC50 is the concentration needed to halve the response being measured. A higher IC50 goes with a need for much substance. One may read the Cmax as the maximum level reached in the sampled fluid or tissue. By bioavailability is commonly meant the share of a dose that reaches the circulation, judged against a reference dose that is usually intravenous. A high value points to much systemic uptake. The EC50 is the concentration needed to bring the measured effect to its halfway point. Low readings indicate an effect from little substance, high ones a need for much substance. For orientation: ED50 means the dose at which the effect has come halfway, by size or by number of responders. High values mean a need for a large dose, low ones an effect at a small dose.

Sequence of Cytochrome P450 2C9 (P11712 whole entry): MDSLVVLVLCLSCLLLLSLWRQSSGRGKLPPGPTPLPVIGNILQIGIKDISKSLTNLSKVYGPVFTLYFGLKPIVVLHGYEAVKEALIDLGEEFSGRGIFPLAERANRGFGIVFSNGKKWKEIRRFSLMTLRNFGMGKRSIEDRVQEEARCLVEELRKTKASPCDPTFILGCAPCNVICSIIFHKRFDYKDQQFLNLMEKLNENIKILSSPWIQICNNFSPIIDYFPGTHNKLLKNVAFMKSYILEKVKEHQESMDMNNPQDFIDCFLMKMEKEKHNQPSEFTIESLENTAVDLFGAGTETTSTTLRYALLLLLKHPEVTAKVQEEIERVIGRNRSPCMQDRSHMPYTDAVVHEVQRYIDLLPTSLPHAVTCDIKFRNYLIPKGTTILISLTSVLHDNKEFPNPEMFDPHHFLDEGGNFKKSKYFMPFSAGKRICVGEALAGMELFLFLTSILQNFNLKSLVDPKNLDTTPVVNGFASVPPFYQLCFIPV
T2 sequence (Q9EP66 whole entry, the tested form may be a part): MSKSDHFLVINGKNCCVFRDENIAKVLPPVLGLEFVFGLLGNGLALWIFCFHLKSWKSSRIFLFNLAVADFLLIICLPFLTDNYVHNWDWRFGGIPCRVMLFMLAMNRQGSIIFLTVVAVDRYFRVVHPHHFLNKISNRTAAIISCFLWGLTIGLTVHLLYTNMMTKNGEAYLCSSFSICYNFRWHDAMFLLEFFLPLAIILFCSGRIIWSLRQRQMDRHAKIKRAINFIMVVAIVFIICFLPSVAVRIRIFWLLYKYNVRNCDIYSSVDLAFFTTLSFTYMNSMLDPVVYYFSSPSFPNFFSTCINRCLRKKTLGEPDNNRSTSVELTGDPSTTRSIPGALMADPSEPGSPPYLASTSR

In data set [1], `O=C(CCc1ccc(-c2ccc(O)cc2Cl)cc1)Nc1ccccc1C(=O)O` had a half-life of 2 h. Moreover, in data set [2], the clearance was determined as 18 mL/min/kg. The half-maximal inhibitory concentration (IC50) on Cytochrome P450 2C8 and at Cytochrome P450 2C9 was less than 0.4 µM throughout. For the same compound, the peak level in [3] (Cmax) was 960 nM. Also, the Vd in data set [4] came to 0.35 L/kg. In addition, the bioavailability in data set [5] is 5%.
Take `O=C(CCc1nc(-c2ccc(O)cn2)no1)Nc1ccccc1C(=O)O`: the IC50 on Cytochrome P450 2C8 was more than 100 µM; at Cytochrome P450 2C9, more than 100 µM; with Adipocyte, 0.005 µM.
As to `O=C(CCc1ncc(-c2ccc(O)cn2)s1)Nc1ccccc1C(=O)O`, the half-maximal inhibitory concentration (IC50) turned out to be 9.3 µM on Cytochrome P450 2C8 and 4.2 µM against Cytochrome P450 2C9.
Take `O=C(CCc1ccc(-c2ccc(O)cn2)cc1)Nc1ccccc1C(=O)O`: in data set [1], the half-life was 5.3 h. In addition, the clearance in data set [2] was 0.38 mL/min/kg. In addition, the half-maximal inhibitory concentration (IC50) is 8.9 µM against Cytochrome P450 2C8 and 1.6 µM on Cytochrome P450 2C9. In addition, the Cmax in data set [3] was determined as 5000 nM. In addition, the Vd in data set [4] amounted to 0.11 L/kg. The bioavailability in data set [5] was determined as 57%.
For `O=C(CCc1nc(-c2ccc(O)cc2)no1)Nc1ccccc1C(=O)O`, the selectivity ratio in [6] is more than 70. The compound also returned a 50% effective concentration (EC50) in [7] of 1.6 µM. In [1], this compound showed a half-life of 1.3 h. Also, in data set [2], the clearance was found to be 34 mL/min/kg. In the data set on Mus musculus [8], the outcome was inactive. In data set [3], this compound gave a Cmax of 120 nM. Further, the Vd in data set [4] turned out to be 1.66 L/kg. This compound gave a concentration at […] in data set [9] of 490000 nM. The IC50 was 6.9 µM with Mus musculus [10], 0.46 µM in data set [11] and 0.03 µM in the data set on Adipocyte. The compound also yielded a 50% effective dose (ED50) in the data set with Mus musculus [10] of 9 mg/kg. In addition, the bioavailability in data set [5] was found to be 6%.
For `O=C(CCc1cnc(-c2ccc(O)cc2Cl)s1)Nc1ccccc1C(=O)O`, the half-life in data set [1] was 1.6 h. The compound also showed a clearance in [2] of 7.3 mL/min/kg. For the same compound, the IC50 against Cytochrome P450 2C8 was found to be 1.2 µM; against Cytochrome P450 2C9, 2.8 µM. The Cmax in [3] was 2100 nM. The Vd in data set [4] was found to be 0.37 L/kg. Moreover, the bioavailability in data set [5] was found to be 37%.
In data set [1], `Cc1c(CCC(=O)Nc2ccccc2C(=O)O)cnn1-c1ccc(O)cc1` gave a half-life of 1.1 h. This compound displayed a clearance in data set [2] of 26 mL/min/kg. Moreover, the IC50 is 19 µM against Cytochrome P450 2C8, 15 µM at Cytochrome P450 2C9 and 0.04 µM with Adipocyte. Moreover, the Cmax in data set [3] turned out to be 30 nM. Also, the Vd in data set [4] was found to be 0.88 L/kg. The bioavailability in data set [5] worked out at 2.5%.
The compound `O=C(CCc1cnc(-c2ccc(O)cn2)s1)Nc1ccccc1C(=O)O` showed a half-life in data set [1] of 2.2 h. Further, the clearance in data set [2] stood at 8.5 mL/min/kg. In addition, the values for the IC50 on Cytochrome P450 2C8 and on Cytochrome P450 2C9 were 20.3 µM and 5.7 µM, respectively. For the same compound, the Cmax in [3] was 520 nM. The Vd in data set [4] was 0.62 L/kg. The bioavailability in data set [5] amounted to 27%.
In the case of `O=C(O)c1cccnc1` [NIACIN], in the data set with Mus musculus [12], the concentration is 20000 nM. Further, the 50% effect level with Mus musculus [10] (ED50) was put at a dose of 8 mg/kg. Besides, in data set [13], the concentration at 5 min was determined as 18000 nM.

(Values after ChEMBL document CHEMBL1138322 (J Med Chem, 2007).)
